This is an account of results in ChEMBL document CHEMBL1127484, “5-Aryl-3-(alkylthio)-4H-1,2,4-triazoles as selective antagonists of strychnine-induced convulsions and potential antispastic agents” (J Med Chem, 1994).

Active and inactive are the calls of the source.

Data set [1] in a line: Dose encompassing the 50% lethal effect was recorded when administered intraperitoneally in mice; Range is 400-800. Format: ADME, organism-based. As to conditions: mouse, in vivo, ip. In a few lines: (§1)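 Deaths were recorded over the 7 days after dosing. The estimated LD50 was taken as the dose range spanning 50% lethality.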
Data set [2] concerns Mus musculus. Description: Effective dose required for antagonist activity against pentylenetetrazole-induced seizures in mice when administered intraperitoneally. As to conditions: ip. Format: functional. In a few lines:
(§2)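 CD-1 male mice (18–26 g), groups of 5 or 10, housed individually, dosed ip in distilled H2O or H2O/Tween 80. Convulsant given 30 min later. Strychnine sulfate 2.7 mg/kg ip: protection = no tonic extension >15 min. MES 50 mA, 0.2 s, corneal: no tonic hind-limb extension. PTZ 60 mg/kg iv: no clonic seizures for 2 min. MPA 100 mg/kg iv: no seizures for 5 min. ED50 by quantal analysis from ≥4 doses, ≥10 mice each.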

Data set [3] has as its system Mus musculus. Description: Effective dose required for antagonist activity against 3-mercaptopropionic-acid induced seizures in mice when administered intraperitoneally. As to conditions: ip. Format: functional. In a few lines:
as §2

The test system of data set [4] is Mus musculus. Description: Effective dose required for antagonist activity against maximal electroshock induced seizures in mice when administered intraperitoneally. Format: functional. As to conditions: ip. The procedure, abridged: as §2
In general terms: The maximal electroshock test induces tonic seizures with an electrical stimulus.

In data set [5] the test system is Mus musculus. Description: Effective dose required for antagonist activity against strychnine induced seizures in mice when administered intraperitoneally; Range is 50-100. Format: functional. As to conditions: ip. The procedure, abridged:
as §2

Data set [6] has as its target T1, GABA-A receptor; anion channel (Rattus norvegicus) (UniProt O09028+P15431+P18506+P18508+P19969+P20236+P23574+P23576+P28471+P28473+P30191+P62813+P63079+P63138+Q91ZM7+Q9ES14). Description: In vitro displacement of [3H]flunitrazepam at GABA-A benzodiazepine site in rat cortical membranes at 100 uM (Inactive). As to conditions: Membrane. Format: cell membranes.
Data set [7] addresses GABA B receptor (Rattus norvegicus) (UniProt Q9Z0U4+O88871). The experiment in a line: In vitro displacement of [3H]baclofen at GABA-B receptor in rat cortical membranes at 100 uM (Inactive). As to conditions: Membrane. Format: cell membranes.
The subject of data set [8] is Rattus norvegicus. The experiment in a line: Effect of compound on […] function in spinal transected rats at 10 mg/Kg. Format: functional. In a few lines:
(§3)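 Spinal-transected rats, 5-10 weeks post-transection. Hind-limb activity recorded by transducer. Output integrated over the first 3 s after leg pull (stretch-evoked reflex function) and over the next 57 s (spontaneous hyperreflexia). Sessions were run before and after ip dosing. Test agent given as suspension in distilled H2O/1% Tween 80, or as solution in distilled H2O. Data expressed as % of control; paired t test or least-squared-means comparisons.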

The subject of data set [9] is Rattus norvegicus. The experiment in a line: Effect of compound on reflux function in spinal transected rats at 20 mg/Kg. Format: functional. In a few lines: as §3
Data set [10] has as its system Rattus norvegicus. Description: Effect of compound on reflux function in spinal transected rats at 40 mg/Kg. Format: functional. In a few lines:
as §3

Data set [11] deals with Rattus norvegicus. The experiment in a line: Effect of compound on hyperreflexia in spinal transected rats at 40 mg/Kg. Format: functional. In a few lines: as §3
Data set [12] has as its target T1, GABA-A receptor; anion channel (Rattus norvegicus). Description: In vitro displacement of [3H]muscimol from GABA-A receptor in rat cortical membranes at 100 uM (Inactive). As to conditions: Membrane. Format: cell membranes. Background: In a radioligand displacement assay an active substance lowers the binding of a labelled ligand.
Data set [13] concerns Rattus norvegicus. Description: Effect of compound on hyperreflexia in spinal transected rats at 20 mg/Kg. Format: functional. The procedure, abridged:
as §3

Data set [14] relates to Rattus norvegicus. Description: Effect of compound on hyperreflexia in spinal transected rats at 10 mg/Kg. Format: functional. The procedure, abridged: as §3
Data set [15] addresses Gamma-aminobutyric acid receptor subunit gamma-1 (Rattus norvegicus) (UniProt P23574). Description: Enhancement of 1 uM muscimol-stimulated 36Cl- uptake into rat cerebellar membrane. Format: functional. As to conditions: Cerebellum. In a few lines: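 Rat cerebellar membrane vesicles (adult male Sprague-Dawley) in HEPES/Tris buffer, pH 7.5. Preincubated on ice for 15 min with vehicle (0.2% DMSO) or 10 μM compound, then 5 min at 34 °C. 36Cl uptake run for 3 s with 1 μM muscimol and stopped by ice-cold 100 μM picrotoxin buffer plus filtration. Muscimol-stimulated uptake = uptake minus uptake without muscimol, in nmol/mg protein/3 s. Mean ± SEM, n = 3; Student's t test.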

A short description of data set [16]: Dose encompassing the 50% lethal effect was recorded when administered intraperitoneally in mice. Format: ADME, organism-based. As to conditions: mouse, in vivo, ip. The procedure, abridged: as §1
Data set [17] concerns Rattus norvegicus. The experiment in a line: Effect of compound on reflux function in spinal transected rats at 5 mg/Kg. Format: functional. The procedure, abridged:
as §3

Data set [18] concerns the target T1, GABA-A receptor; anion channel (Rattus norvegicus). Description: In vitro displacement of [35S]TBPS at GABA-A picrotoxin convulsant site in rat cortical membranes at 100 uM (Inactive). Format: cell membranes. As to conditions: Membrane.
The test system of data set [19] is Mus musculus. The experiment in a line: Effective dose required for antagonist activity against pentylenetetrazole-induced seizures in mice when administered intraperitoneally; Range is 50-100. As to conditions: ip. Format: functional. The procedure, abridged: as §2
Data set [20] has as its system Mus musculus. Description: Effective dose required for antagonist activity against strychnine induced seizures in mice when administered intraperitoneally. Format: functional. As to conditions: ip. The procedure, abridged:
as §2

In data set [21] the test system is Mus musculus. Description: Effective dose required for antagonist activity against strychnine induced seizures in mice when administered intraperitoneally; Range is 32-50. Format: functional. As to conditions: ip. In a few lines:
as §2

Data set [22] concerns Mus musculus. The experiment in a line: Effective dose required for antagonist activity against pentylenetetrazole-induced seizures in mice when administered intraperitoneally; Range is 100-200. Format: functional. As to conditions: ip. In a few lines:
as §2

Data set [23] has as its system Mus musculus. The experiment in a line: Effective dose required for antagonist activity against pentylenetetrazole-induced seizures in mice when administered intraperitoneally; Range is 25-50. Format: functional. As to conditions: ip. In a few lines: as §2
The subject of data set [24] is Mus musculus. Description: Effective dose required for antagonist activity against 3-mercaptopropionic-acid-induced seizures in mice when administered intraperitoneally; Range is 50-100. Format: functional. As to conditions: ip. In a few lines:
as §2

Data set [25] deals with Mus musculus. Description: Effective dose required for antagonist activity against 3-mercaptopropionic-acid-induced seizures in mice when administered intraperitoneally; Range 100-200. As to conditions: ip. Format: functional. In a few lines: as §2
Data set [26] concerns Mus musculus. Description: Effective dose required for antagonist activity against pentylenetetrazole-induced seizures in mice when administered intraperitoneally; Range 100-200. Format: functional. As to conditions: ip. In a few lines: as §2
Data set [27] has as its system Mus musculus. Description: Effective dose required for antagonist activity against maximal electroshock induced seizures in mice when administered intraperitoneally; Range is 100-200. As to conditions: ip. Format: functional. In a few lines:
as §2

Sequence of Gamma-aminobutyric acid receptor subunit gamma-1 (Rattus norvegicus) (P23574 whole entry): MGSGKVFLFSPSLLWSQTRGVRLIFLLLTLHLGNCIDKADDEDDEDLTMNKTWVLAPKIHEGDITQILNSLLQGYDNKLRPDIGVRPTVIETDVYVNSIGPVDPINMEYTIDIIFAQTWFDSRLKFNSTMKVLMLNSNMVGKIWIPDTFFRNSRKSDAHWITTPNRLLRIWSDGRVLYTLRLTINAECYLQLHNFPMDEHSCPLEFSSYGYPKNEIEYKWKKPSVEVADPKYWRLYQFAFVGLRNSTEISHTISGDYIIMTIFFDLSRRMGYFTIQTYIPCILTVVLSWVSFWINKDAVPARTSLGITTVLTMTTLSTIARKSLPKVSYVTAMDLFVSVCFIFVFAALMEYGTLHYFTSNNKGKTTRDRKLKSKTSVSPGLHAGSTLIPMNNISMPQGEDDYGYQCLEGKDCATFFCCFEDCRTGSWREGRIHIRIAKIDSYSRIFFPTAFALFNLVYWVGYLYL

Regarding `CSc1nnc(-c2ccc(C)cc2)n1C`, the median lethal dose (LD50) in data set [1] was determined as 800 mg/kg. Besides, the ED50 in the data set on Mus musculus [2] was more than 100 mg/kg; with Mus musculus [3], more than 100 mg/kg; in the data set with Mus musculus [4], more than 100 mg/kg; in the data set with Mus musculus [5] it was 100 mg/kg.
Take `Cn1c(-c2ccccc2)nnc1S(C)(=O)=O`: the Displacement result in [6], in data set [7], in data set [12] and in [18] was “inactive” throughout. The Control in the data set on Rattus norvegicus [8] amounted to 116%; with Rattus norvegicus [9] it was 114%; in the data set on Rattus norvegicus [10] it was 87%; with Rattus norvegicus [11] it was 43%; in the data set with Rattus norvegicus [13] it was 78%; in the data set with Rattus norvegicus [14], 46%. In addition, the Control in the data set on Rattus norvegicus [17] was 101%. Further, the Uptake (nM 3s-1 (mg of protein)-1) in data set [15] came to 3.82. The ED50 was 55 mg/kg with Mus musculus [2], more than 200 mg/kg in the data set on Mus musculus [3] and more than 200 mg/kg in the data set on Mus musculus [4]. For the same compound, the 50% lethal dose (LD50) in [16] is more than 800 mg/kg.
`CSc1nc(-c2ccc(Cl)cc2)nn1C`: the ED50 with Mus musculus [19] was 100 mg/kg; in the data set with Mus musculus [20] it was more than 200 mg/kg; in the data set with Mus musculus [3], more than 200 mg/kg; with Mus musculus [4] it was more than 200 mg/kg. In [16], the median lethal dose (LD50) was more than 800 mg/kg.
Take `Cn1c(-c2cccs2)nnc1[S+](C)[O-]` (stereo not given): the ED50 in the data set with Mus musculus [21] was 50 mg/kg; in the data set with Mus musculus [2], more than 200 mg/kg; in the data set with Mus musculus [3] it was more than 200 mg/kg; with Mus musculus [4], more than 200 mg/kg. Also, in data set [16], the LD50 is more than 800 mg/kg.
`CCS(=O)(=O)c1nnc(-c2ccccc2F)n1C`: the ED50 was 200 mg/kg with Mus musculus [22], 85.8 mg/kg in the data set on Mus musculus [20], more than 200 mg/kg in the data set with Mus musculus [3] and more than 200 mg/kg in the data set on Mus musculus [4]. In addition, the LD50 in data set [16] was more than 800 mg/kg.
As for `CCn1c(SC)nnc1-c1ccc(Cl)cc1`, the 50% effective dose (ED50) with Mus musculus [20] was 26.7 mg/kg; in the data set on Mus musculus [23], 50 mg/kg; with Mus musculus [24], 100 mg/kg; with Mus musculus [4], more than 50 mg/kg. In [16], this compound yielded an LD50 of more than 800 mg/kg.
Take `CSc1nnc(-c2ccccc2)n1C`: the ED50 was 200 mg/kg in the data set on Mus musculus [25], 37.8 mg/kg in the data set on Mus musculus [20], 200 mg/kg in the data set with Mus musculus [26] and more than 200 mg/kg in the data set with Mus musculus [4]. Also, in [16], the LD50 was more than 800 mg/kg.
In the case of `CC[S+]([O-])c1nnc(-c2ccccc2F)n1C` (stereo not given), the median effective dose (ED50) with Mus musculus [27] was 200 mg/kg; in the data set on Mus musculus [20], 32.7 mg/kg; in the data set on Mus musculus [2], more than 200 mg/kg; in the data set with Mus musculus [3] it was more than 200 mg/kg. For the same compound, the LD50 in data set [16] was more than 800 mg/kg.
As for `Cc1ccc(-c2nnc([S+](C)[O-])n2C)cc1` (stereo not given), the median effective dose (ED50) with Mus musculus [2] is more than 200 mg/kg; in the data set on Mus musculus [3], more than 200 mg/kg; in the data set with Mus musculus [4], more than 200 mg/kg; in the data set on Mus musculus [5], 100 mg/kg. Besides, the 50% lethal dose (LD50) in data set [16] was more than 800 mg/kg.
Consider `CSc1nnc(-c2ccccc2Cl)n1C`, for which the ED50 with Mus musculus [20], in the data set on Mus musculus [2], in the data set with Mus musculus [3] and in the data set on Mus musculus [4] was more than 50 mg/kg each time. In data set [1], this compound had an LD50 of 800 mg/kg.
Regarding `CSc1nnc(-c2cccs2)n1C`, the 50% effective dose (ED50) with Mus musculus [20] was 34.1 mg/kg; in the data set with Mus musculus [2], more than 100 mg/kg; in the data set with Mus musculus [3], more than 100 mg/kg; with Mus musculus [4], more than 100 mg/kg. Moreover, the LD50 in data set [1] was found to be 800 mg/kg.
On to `COc1ccc(-c2nnc(SC)n2C)cc1`, for which the ED50 in the data set with Mus musculus [20], with Mus musculus [2], with Mus musculus [3] and in the data set on Mus musculus [4] was more than 100 mg/kg in each case. The LD50 in data set [1] is 800 mg/kg.
Take `CCSc1nnc(-c2ccccc2F)n1C`: the figures for the ED50 with Mus musculus [27], in the data set on Mus musculus [19] and in the data set with Mus musculus [3] were 200 mg/kg, 100 mg/kg and more than 200 mg/kg, respectively. In data set [1], this compound came in with a median lethal dose (LD50) of 800 mg/kg.

For orientation: LD50 means the dose at which mortality reaches 50%. A higher LD50 goes with a less toxic substance. In general, ED50 refers to the dose at which the effect has come halfway, by size or by number of responders. The low end stands for greater potency, the high end for weaker potency.
